Data set [1] can be described thus: Spectroscopic properties and 1O2 quantum yield in MeCN. Type of data set: physicochemical. Particulars: for Φ Δ (1O2 quantum yield): irradiation at 450 nm, [Ru(bpy)3]Cl2 as reference.
For another data set, the system named is RPE-1 cells. Put plainly: Dark cytotoxicity, resazurin assay, non-cancerous RPE-1. The conditions noted are these: read-out: Cytotoxicity IC50 Dark, RPE-1, normoxia (20%). Type of data set: cell-based. (In general: Resazurin is reduced to fluorescent resorufin, in cell work by metabolically active cells.)
The test system of data set [2] is A549 cells. Put plainly: Cellular uptake by ICP-MS. Type of data set: cell-based, Human. Particulars: A549, 5 μM, 4 h. In a few lines: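 Test Os(II) complexes were added at 5 μM to A549 cells for 4 h under normoxic or hypoxic conditions. Uptake was quantified by ICP-MS from the cellular Ru/Os concentration. Experiments were done in triplicate.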
Data set [3] relates to A549 cells. Put plainly: Cellular uptake inhibition by acetazolamide pre-incubation, ICP-MS. Type of data set: cell-based, Human. Particulars: A549, complex 5 μM 4 h, acetazolamide 50 μM 2 h pre-incubation.
In data set [4] the test system is A549 cells. Put plainly: Cellular fraction. Type of data set: cell-based, Human. Particulars: A549, 24 h co-incubation, nuclei/cytoplasm isolated, ICP-MS. In a few lines: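 Test complexes were incubated with A549 cells for 24 h. Nuclei and cytoplasm were then isolated, and each fraction was analysed by ICP-MS for Ru or Os content to give the distribution between compartments. Experiments were done in triplicate.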

Data set [5] is described as follows: Octanol/PBS partition coefficient. The conditions noted are these: room temperature, PF6- salts. Type of data set: physicochemical. In a few lines: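 Partitioning measured between octanol and PBS; PBS replaced water to limit pH effects on log P. Complexes were tested as PF6− salts, whereas the biological assays used chloride salts.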
The next data set can be described thus: Solubility in water. Type of data set: physicochemical.

In the case of `[Cl][Ru][Cl].c1ccc(-c2ccccn2)nc1.c1ccc(-c2ccccn2)nc1.c1ccc(-c2ccccn2)nc1` [Ru(bpy)3, [Ru(bpy)3]Cl2, reference compound], in data set [1], the “Φ em (luminescence quantum yield)” value is recorded as 8%, the “λ em (emission maximum)” value stood at 608 nm, the “τ (fluorescence lifetime)” value is 159 ns and the “Φ Δ (1O2 quantum yield)” value is 77%.

A word on the IC50: it is the concentration that inhibits the measured activity by half. In the case of “[Os(Bphen)2(bpy-(NH2)2)]2+(2PF6-) [complex 9]”, in the data set with RPE-1 cells, the half-maximal inhibitory concentration (IC50) was more than 30 µM. In the data set on A549 cells [2], the “cellular uptake under hypoxic compared to normoxic conditions” value was “notably reduced cellular uptake under hypoxic conditions”. The “impact of acetazolamide pre-incubation on cellular uptake” value (“impact of acetazolamide pre-incubation” for short) with A549 cells [3] is “negligible”.

As for “[Os(Bphen)2(bpy-(NHCH2CH2NH2)2-L2)]2+(2PF6-).(L= N4-Succinoylsulfanilamide) [complex 12]”, in the data set with A549 cells [4], the “fraction localized within the cytoplasm” value is on record as “over 80%”. For the same compound, the half-maximal inhibitory concentration (IC50) in the data set on RPE-1 cells is more than 100 µM. Besides, the “log P (octanol/PBS partition coefficient)” value in data set [5] is given as “greater than 1”. Moreover, the “cellular uptake under hypoxic compared to normoxic conditions” value with A549 cells [2] is reported as 1.3 times. In addition, the “impact of acetazolamide pre-incubation” value in the data set with A549 cells [3] is “notably reduced”. In addition, in data set [1], the “Φ em (luminescence quantum yield)” value was determined as 0%. In “Solubility in water”, the solubility in water result is reported as “good solubility in water”.

Take “[Os(Bphen)2(bpy-(NHCH2CH2NH2)2-L)]2+(2PF6-).(L= N4-Succinoylsulfanilamide) [complex 11]”: the 50% inhibitory concentration (IC50) in the data set on RPE-1 cells is more than 100 µM. Also, in data set [5], the “log P (octanol/PBS partition coefficient)” value is listed as “greater than 1”. Also, the “impact of acetazolamide pre-incubation” value with A549 cells [3] is “notably reduced”. Moreover, in data set [1], the “Φ em (luminescence quantum yield)” value is recorded as 0%. For the same compound, in “Solubility in water”, the solubility in water entry was “good solubility in water”.

For the compound “[Ru(Bphen)2(bpy-(NH 2)2)]2+(2PF6-) [complex 3]”, the IC50 in the data set on RPE-1 cells is more than 100 µM. The “impact of acetazolamide pre-incubation” value in the data set on A549 cells [3] is on record as “negligible”.

For the compound “[Ru(Bphen)2(bpy-(NH CH 2CH2NH2)2-L2)]2+(2 P F 6-).(L= N4-Succinoylsulfanilamide) [complex 6]”, the “fraction localized within the cytoplasm” value in the data set on A549 cells [4] is recorded as “over 80%”. Further, the half-inhibitory concentration (IC50) in the data set with RPE-1 cells is more than 100 µM. In data set [5], the “log P (octanol/PBS partition coefficient)” value is “greater than 1”. The “impact of acetazolamide pre-incubation” value with A549 cells [3] is given as “notably reduced”. In data set [1], the “Φ em (luminescence quantum yield)” value was 2%, the “λ em (emission maximum)” value was 675 nm, the “τ (fluorescence lifetime)” value stood at 117 ns and the “Φ Δ (1O2 quantum yield)” value is reported as 77%. The solubility in water result in “Solubility in water” is on record as “good solubility in water”.

In the case of “[Ru(Bphen)2(bpy-(NH CH 2CH2NH2)2-L)]2+(2PF6-).(L= N4-Succinoylsulfanilamide) [complex 5]”, in the data set with RPE-1 cells, the IC50 is more than 100 µM. Moreover, the “impact of acetazolamide pre-incubation” value in the data set with A549 cells [3] is on record as “notably reduced”. In data set [1], the “Φ em (luminescence quantum yield)” value is reported as 2%, the “λ em (emission maximum)” value stood at 674 nm, the “τ (fluorescence lifetime)” value was found to be 122 ns and the “Φ Δ (1O2 quantum yield)” value stood at 77%. For the same compound, the solubility in water entry in “Solubility in water” is “good solubility in water”.

The record behind these values is article PMC10619633 (Chemical Science, 2023).
